Data published in ChEMBL document CHEMBL1811844, “Design, synthesis, and biological evaluation of triazolo-pyrimidine derivatives as novel inhibitors of hepatitis B virus surface antigen (HBsAg) secretion” (J Med Chem, 2011).

How the values were obtained:
Mus musculus [1] = assay: Acute toxicity in CL57BL/6 mouse assessed as effect on serum total protein level at 25 mg/kg, iv administered as single dose after 24 hrs; format: organism-based; parameters: dose 25 mg/kg, route intravenous; conditions: in vivo
Summary of the method: (§1)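 Female C57BL/6 mice, four per group, randomised; single tail-vein bolus in NMP:Solutol HS15 (1:1) diluted with saline to 2 mg/mL, injected within 10 min of preparation; vehicle-only group. Close observation for the first hour; sacrifice and necropsy at 24 h. Whole-blood complete blood counts and serum chemistry, including total bilirubin and total protein, were measured.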

Mus musculus [2] = assay: Acute toxicity in CL57BL/6 mouse assessed as effect on hemoglobin at 25 mg/kg, iv administered as single dose after 24 hrs; format: organism-based; parameters: dose 25 mg/kg, route intravenous; conditions: in vivo
Summary of the method: (§2)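 Female C57BL/6 mice, four per group, randomized, each given one tail-vein injection of a 2 mg/mL solution in 1:1 NMP:Solutol HS15 diluted with saline; a vehicle-only group served as control. Mice were watched closely for the first hour and sacrificed at 24 h with necropsy. Whole blood was taken for complete blood counts on an automated haematology analyser.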

Mus musculus [3] = assay: Toxicity in HBV infected transgenic 1.3.32 mouse assessed as change in blood urea nitrogen level at 7.9 to 25 mg/kg, po qd for 14 days; format: organism-based; parameters: dose 7.9-25 mg/kg, route oral; conditions: in vivo, 336 h
Summary of the method: (§3)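 HBV-transgenic mice (strain 1.3.32), 10 per group, randomised; oral gavage once daily for 14 days at 25 or 7.9 mg/kg in NMP:Solutol HS15/saline vehicle; vehicle-only group. Weighed before the first dose and after 3 days; observed one hour after each dose. Tail-vein blood taken before dosing, at day 7 and at day 14 necropsy, each 3 h post-dose, for serum chemistry.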

Mus musculus [4] = assay: Acute toxicity in CL57BL/6 mouse assessed as effect on mean platelet volume at 25 mg/kg, iv administered as single dose after 24 hrs; format: organism-based; parameters: dose 25 mg/kg, route intravenous; conditions: in vivo; summary of the method: as §2
Mus musculus [5] = assay: Acute toxicity in CL57BL/6 mouse assessed as weight loss at 25 mg/kg, iv administered as single dose after 24 hrs; format: organism-based; parameters: dose 25 mg/kg, route intravenous; conditions: in vivo; summary of the method: as §1
Mus musculus [6] = assay: Acute toxicity in CL57BL/6 mouse assessed as effect on eosinophils percent at 25 mg/kg, iv administered as single dose after 24 hrs; format: organism-based; parameters: dose 25 mg/kg, route intravenous; conditions: in vivo; summary of the method: as §2
Mus musculus [7] = assay: Acute toxicity in CL57BL/6 mouse assessed as effect on serum blood urea nitrogen level at 25 mg/kg, iv administered as single dose after 24 hrs; format: organism-based; parameters: dose 25 mg/kg, route intravenous; conditions: in vivo
Summary of the method: as §2, with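 “watched” for “watched closely”, “Serum” for “Whole blood”, “collected and run” for “taken for complete blood counts”, “chemistry and electrolyte” for “haematology”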

Mus musculus [8] = assay: Toxicity in HBV infected transgenic 1.3.32 mouse assessed as change in serum phosphorus level at 7.9 to 25 mg/kg, po qd for 14 days; format: organism-based; parameters: dose 7.9-25 mg/kg, route oral; conditions: in vivo, 336 h; summary of the method: as §3
Mus musculus [9] = assay: Acute toxicity in CL57BL/6 mouse assessed as effect on serum Ca2+ level at 25 mg/kg, iv administered as single dose after 24 hrs; format: organism-based; parameters: dose 25 mg/kg, route intravenous; conditions: in vivo
Summary of the method: as §2, with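 “watched” for “watched closely”, “Serum” for “Whole blood”, “collected and run” for “taken for complete blood counts”, “chemistry and electrolyte” for “haematology”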

Rattus norvegicus [10] = assay: Total body clearance in fasted Sprague-Dawley rat at 5 mg/kg, iv by LC/MS/MS analysis; format: ADME, organism-based; parameters: dose 5 mg/kg, route intravenous; conditions: in vivo
Summary of the method: (§4)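 Male Sprague-Dawley rats, 3 per treatment, carried jugular cannulae and were fasted 12 h with water. Compound was formulated at 2 mg/mL in 1:1 NMP:Solutol HS15 diluted with saline. Dosing was 5 mg/kg iv or 25 mg/kg oral gavage. Blood was drawn predose and at 5, 15, 30 min, 1, 3 and 6 h. Plasma was quantified by LC-MS/MS against an 8-point standard curve.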

Rattus norvegicus [11] = assay: Volume of distribution at steady state in fasted Sprague-Dawley rat at 5 mg/kg, iv by LC/MS/MS analysis; format: ADME, organism-based; parameters: dose 5 mg/kg, route intravenous; conditions: in vivo; summary of the method: as §4
Mus musculus [12] = assay: Acute toxicity in CL57BL/6 mouse assessed as effect on hemoglobin concentration at 25 mg/kg, iv administered as single dose after 24 hrs; format: organism-based; parameters: dose 25 mg/kg, route intravenous; conditions: in vivo; summary of the method: as §2
Mus musculus [13] = assay: Acute toxicity in CL57BL/6 mouse assessed as effect on hematocrit at 25 mg/kg, iv administered as single dose after 24 hrs; format: organism-based; parameters: dose 25 mg/kg, route intravenous; conditions: in vivo; summary of the method: as §2
Mus musculus [14] = assay: Acute toxicity in CL57BL/6 mouse assessed as effect on serum albumin level at 25 mg/kg, iv administered as single dose after 24 hrs; format: organism-based; parameters: dose 25 mg/kg, route intravenous; conditions: in vivo
Summary of the method: as §2, with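 “watched” for “watched closely”, “Serum” for “Whole blood”, “collected and run” for “taken for complete blood counts”, “chemistry and electrolyte” for “haematology”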

Mus musculus [15] = assay: Toxicity in HBV infected transgenic 1.3.32 mouse assessed as elevation in serum Na+ level at 7.9 to 25 mg/kg, po qd for 14 days; format: organism-based; parameters: dose 7.9-25 mg/kg, route oral; conditions: in vivo, 336 h; summary of the method: as §3
Hepatitis B virus [16] = assay: Antiviral activity against entecavir-resistant Hepatitis B virus harboring polymerase L528M, M552V, T532G and S550I mutant in human HepG2 cells assessed as inhibition of HBsAg secretion by ELISA; format: functional, organism-based
Mus musculus [17] = assay: Toxicity in HBV infected transgenic 1.3.32 mouse assessed as weight loss at 7.9 to 25 mg/kg, po qd for 14 days; format: organism-based; parameters: dose 7.9-25 mg/kg, route oral; conditions: in vivo, 336 h; summary of the method: as §3
Rattus norvegicus [18] = assay: Half life in fasted Sprague-Dawley rat plasma at 5 mg/kg, iv by LC/MS/MS analysis; format: ADME, organism-based; parameters: dose 5 mg/kg, route intravenous; conditions: in vivo; summary of the method: as §4
Mus musculus [19] = assay: Toxicity in HBV infected transgenic 1.3.32 mouse assessed as elevation in serum bilirubin level at 7.9 to 25 mg/kg, po qd for 14 days; format: organism-based; parameters: dose 7.9-25 mg/kg, route oral; conditions: in vivo, 336 h; summary of the method: as §3
Mus musculus [20] = assay: Acute toxicity in CL57BL/6 mouse assessed as effect on serum total bilirubin level at 25 mg/kg, iv administered as single dose after 24 hrs; format: organism-based; parameters: dose 25 mg/kg, route intravenous; conditions: in vivo
Summary of the method: as §2, with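 “watched” for “watched closely”, “Serum” for “Whole blood”, “collected and run” for “taken for complete blood counts”, “chemistry and electrolyte” for “haematology”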

[21] = Cytotoxicity against human HepG2(2.2.15) cells by MTT assay; format: cell-based
Mus musculus [22] = assay: Acute toxicity in CL57BL/6 mouse assessed as mortality at 25 mg/kg, iv administered as single dose after 24 hrs; format: organism-based; parameters: dose 25 mg/kg, route intravenous; conditions: in vivo; summary of the method: as §1
Mus musculus [23] = assay: Acute toxicity in CL57BL/6 mouse assessed as effect on serum glucose level at 25 mg/kg, iv administered as single dose after 24 hrs; format: organism-based; parameters: dose 25 mg/kg, route intravenous; conditions: in vivo
Summary of the method: as §2, with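 “watched” for “watched closely”, “Serum” for “Whole blood”, “collected and run” for “taken for complete blood counts”, “chemistry and electrolyte” for “haematology”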

Mus musculus [24] = assay: Toxicity in HBV infected transgenic 1.3.32 mouse assessed as change in serum Ca2+ level at 7.9 to 25 mg/kg, po qd for 14 days; format: organism-based; parameters: dose 7.9-25 mg/kg, route oral; conditions: in vivo, 336 h; summary of the method: as §3
Mus musculus [25] = assay: Toxicity in HBV infected transgenic 1.3.32 mouse assessed as elevation in serum alanine aminotransferase level at 7.9 to 25 mg/kg, po qd for 14 days; format: organism-based; parameters: dose 7.9-25 mg/kg, route oral; conditions: in vivo, 336 h; summary of the method: as §3
Hepatitis B virus [26] = assay: Antiviral activity against adefovir-resistant Hepatitis B virus harboring polymerase N584T mutant in human HepG2 cells assessed as inhibition of HBsAg secretion by ELISA; format: functional, organism-based
Mus musculus [27] = assay: Toxicity in HBV infected transgenic 1.3.32 mouse assessed as morphological changes at 7.9 to 25 mg/kg, po qd for 14 days; format: organism-based; parameters: dose 7.9-25 mg/kg, route oral; conditions: in vivo, 336 h; summary of the method: as §3
Mus musculus [28] = assay: Toxicity in HBV infected transgenic 1.3.32 mouse assessed as change in serum creatinine level at 7.9 to 25 mg/kg, po qd for 14 days; format: organism-based; parameters: dose 7.9-25 mg/kg, route oral; conditions: in vivo, 336 h; summary of the method: as §3
Mus musculus [29] = assay: Acute toxicity in CL57BL/6 mouse assessed as reduction in neutrophils count at 25 mg/kg, iv administered as single dose after 24 hrs; format: organism-based; parameters: dose 25 mg/kg, route intravenous; conditions: in vivo; summary of the method: as §1
Mus musculus [30] = assay: Acute toxicity in CL57BL/6 mouse assessed as effect on serum globulin level at 25 mg/kg, iv administered as single dose after 24 hrs; format: organism-based; parameters: dose 25 mg/kg, route intravenous; conditions: in vivo
Summary of the method: as §2, with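 “watched” for “watched closely”, “Serum” for “Whole blood”, “collected and run” for “taken for complete blood counts”, “chemistry and electrolyte” for “haematology”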

Mus musculus [31] = assay: Acute toxicity in CL57BL/6 mouse assessed as effect on serum K+ level at 25 mg/kg, iv administered as single dose after 24 hrs; format: organism-based; parameters: dose 25 mg/kg, route intravenous; conditions: in vivo
Summary of the method: as §2, with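 “watched” for “watched closely”, “Serum” for “Whole blood”, “collected and run” for “taken for complete blood counts”, “chemistry and electrolyte” for “haematology”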

With `Fc1cccc(Cl)c1C1CC(c2ccc(Cl)cc2)Nc2ncnn21` (racemic) the Activity (Mus musculus [1]) was “Non-toxic”, the Activity (Mus musculus [2]) was “Non-toxic” and the Activity (Mus musculus [3]) was “Non-toxic”. For the same compound, the Activity (Mus musculus [4]) was “Non-toxic”, the Activity (Mus musculus [5]) was “Non-toxic” and the Activity (Mus musculus [6]) was “Non-toxic”. For the same compound, the Activity (Mus musculus [7]) was “Non-toxic”, the Activity (Mus musculus [8]) was “Non-toxic” and the Activity (Mus musculus [9]) was “Non-toxic”. The CL (Rattus norvegicus [10]) was 12 mL/min/kg, the Vdss (Rattus norvegicus [11]) was 1.6 L/kg and the Activity (Mus musculus [12]) was “Non-toxic”. The Activity (Mus musculus [13]) was “Non-toxic”, the Activity (Mus musculus [14]) was “Non-toxic” and the Activity (Mus musculus [15]) was “Toxic”. For the same compound, the EC50 (Hepatitis B virus [16]) was 8.3 µM, the Activity (Mus musculus [17]) was “Non-toxic” and the t1/2 (Rattus norvegicus [18]) was 2.17 h. For the same compound, the Activity (Mus musculus [19]) was “Toxic”, the Activity (Mus musculus [20]) was “Non-toxic” and the CC50 [21] was over 50 µM. For the same compound, the Activity (Mus musculus [22]) was “Non-toxic”, the Activity (Mus musculus [23]) was “Non-toxic” and the Activity (Mus musculus [24]) was “Non-toxic”. The Activity (Mus musculus [25]) was “Toxic”, the EC50 (Hepatitis B virus [26]) was 5.6 µM and the Activity (Mus musculus [27]) was “Non-toxic”. The Activity (Mus musculus [28]) was “Non-toxic”, the Activity (Mus musculus [29]) was “Toxic” and the Activity (Mus musculus [30]) was “Non-toxic”. For the same compound, the Activity (Mus musculus [31]) was “Non-toxic”.
